# Source: ChEMBL document CHEMBL1126896, “Preparation and anti-HIV activity of O-acylated heparin and dermatan sulfate derivatives with low anticoagulant effect” (J Med Chem, 1993)
# What was measured:
# HuT78 [1] = test: Giant-cell formation between persistently HIV-1 infected HUT-78 cells and uninfected MOLT-4 cells; assay type: functional, cell-based
# Summary of the method: (§1)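 MOLT-4 cells were co-cultured with an equal number of HUT-78 cells persistently infected with HIV-1 IIIB or HIV-2 ROD, with varying compound concentrations. Syncytia were counted by flow cytofluorography after 24 h. EC50 is the concentration giving 50% protection against giant-cell formation.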
# HuT78 [2] = test: Giant-cell formation between persistently HIV-2 infected HUT-78 cells and uninfected MOLT-4 cells; assay type: functional, cell-based; summary of the method: as §1
# [3] = In vitro anticoagulant activity determined by clotting test of activated partial thromboplastin time (APTT) on a pool of human plasma; assay type: functional
# Summary of the method: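 Activated partial thromboplastin time clotting test on pooled human plasma, run on an automatic coagulometer. Activities were calculated according to the European Pharmacopoeia.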
# MT4 [4] = test: Effective concentration to achieve 50% protection of MT-4 cells against the cytopathic effect of HIV-1; assay type: functional, cell-based
# MT4 [5] = test: Effective concentration to achieve 50% protection of MT-4 cells against the cytopathic effect of HIV-2; assay type: functional, cell-based
# MT4 [6] = test: Selectivity index for CC50 (cytotoxic concentration based on the reduction of the viability of mock-infected MT-4 cells) to that of EC50 against HIV-1; assay type: functional
# Summary of the method: (§2)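 MT-4 cells at 3 × 10^5 cells/mL were infected with HIV-1 IIIB or HIV-2 ROD at 100 CCID50/mL, or mock-infected, alongside serial compound dilutions. Viability was read by MTT after 5 days at 37 °C. CC50 comes from mock-infected cells and EC50 from protection against cytopathicity. Index = CC50/EC50.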
# MT4 [7] = test: Selectivity index for CC50 (cytotoxic concentration based on reduction of viability of mock-infected MT-4 cells) to that of EC50 against HIV-2; assay type: functional; summary of the method: as §2
# [8] = Homo sapiens, HuT78, read-out: EC50
# [9] = Homo sapiens, MT4, read-out: EC50
SMILES,EC50 (HuT78 [1]; [8]) [µg/mL],EC50 (HuT78 [2]; [8]) [µg/mL],APTT [3] [IU mg-1],EC50 (MT4 [4]; [9]) [µg/mL],EC50 (MT4 [5]; [9]) [µg/mL],Selectivity index (MT4 [6]),Selectivity index (MT4 [7]),EC50 (HuT78 [1]; hut78) [µg/mL],EC50 (MT4 [4]; mt4) [µg/mL],EC50 (MT4 [5]; mt4) [µg/mL],EC50 (HuT78 [2]; hut78) [µg/mL]
C/C=C\COC(=O)/C=C(\CO)OC1OC(COS(=O)(=O)[O-])C(OC2OC(C(=O)OC/C=C/C)C(OC3OC(COS(=O)(=O)[O-])C(OC4OC(C(=O)OC/C=C/C)C(OC5OC(COS(=O)(=O)[O-])C(O)C(O)C5NS(=O)(=O)[O-])C(O)C4OS(=O)(=O)[O-])C(O)C3NS(=O)(=O)[O-])C(O)C2OS(=O)(=O)[O-])C(O)C1NS(=O)(=O)[O-].[Na+].[Na+].[Na+].[Na+].[Na+].[Na+].[Na+].[Na+] (stereo not given),10,1,3,0.1,1.3,>5000,>384,–,–,–,–
CCCC(=O)OC/C(=C\C(=O)[O-])O[C@H]1O[C@H](COS(=O)(=O)[O-])[C@@H](O[C@@H]2O[C@@H](C(=O)[O-])[C@@H](O[C@H]3O[C@H](COS(=O)(=O)[O-])[C@@H](O[C@@H]4O[C@@H](C(=O)[O-])[C@@H](O[C@H]5O[C@H](CS(=O)(=O)[O-])[C@@H](O)[C@H](OC(=O)CCC)[C@H]5NS(=O)(=O)[O-])[C@H](OC(=O)CCC)[C@H]4OS(=O)(=O)[O-])[C@H](OC(=O)CCC)[C@H]3NS(=O)(=O)[O-])[C@H](OC(=O)CCC)[C@H]2OS(=O)(=O)[O-])[C@H](OC(=O)CCC)[C@H]1NS(=O)(=O)[O-].[Na+].[Na+].[Na+].[Na+].[Na+].[Na+].[Na+].[Na+].[Na+].[Na+].[Na+] (stereo in doubt; 4c),–,–,2.7,–,–,80,40000,57.5,5,0.01,–
CCCCCC(=O)OC/C(=C\C(=O)[O-])OC1OC(COS(=O)(=O)[O-])C(OC2OC(C(=O)[O-])C(OC3OC(COS(=O)(=O)[O-])C(OC4OC(C(=O)[O-])C(OC5OC(CS(=O)(=O)[O-])C(O)C(OC(=O)CCCCC)C5NS(=O)(=O)[O-])C(OC(=O)CCCCC)C4OS(=O)(=O)[O-])C(OC(=O)CCCCC)C3NS(=O)(=O)[O-])C(OC(=O)CCCCC)C2OS(=O)(=O)[O-])C(OC(=O)CCCCC)C1NS(=O)(=O)[O-].[Na+].[Na+].[Na+].[Na+].[Na+].[Na+].[Na+].[Na+].[Na+].[Na+].[Na+] (stereo in doubt; 3i),–,–,–,–,–,>2600,>1666,–,–,0.3,13
CCCC(=O)OC/C(=C\C(=O)[O-])O[C@H]1O[C@H](COS(=O)(=O)[O-])[C@@H](O[C@@H]2O[C@@H](C(=O)[O-])[C@@H](O[C@H]3O[C@H](COS(=O)(=O)[O-])[C@@H](O[C@@H]4O[C@@H](C(=O)[O-])[C@@H](O[C@H]5O[C@H](CS(=O)(=O)[O-])[C@@H](O)[C@H](OC(=O)CCC)[C@H]5NS(=O)(=O)[O-])[C@H](OC(=O)CCC)[C@H]4OS(=O)(=O)[O-])[C@H](OC(=O)CCC)[C@H]3NS(=O)(=O)[O-])[C@H](OC(=O)CCC)[C@H]2OS(=O)(=O)[O-])[C@H](OC(=O)CCC)[C@H]1NS(=O)(=O)[O-].[Na+].[Na+].[Na+].[Na+].[Na+].[Na+].[Na+].[Na+].[Na+].[Na+].[Na+] (stereo in doubt; 4d),–,–,2.9,–,–,>382,>12500,37.3,1.31,0.04,–
O=C([O-])/C=C(\COC(=O)c1ccccc1)OC1OC(COS(=O)(=O)[O-])C(OC2OC(C(=O)[O-])C(OC3OC(COS(=O)(=O)[O-])C(OC4OC(C(=O)[O-])C(OC5OC(COS(=O)(=O)[O-])C(O)C(OC(=O)c6ccccc6)C5NS(=O)(=O)[O-])C(OC(=O)c5ccccc5)C4OS(=O)(=O)[O-])C(OC(=O)c4ccccc4)C3NS(=O)(=O)[O-])C(OC(=O)c3ccccc3)C2OS(=O)(=O)[O-])C(OC(=O)c2ccccc2)C1NS(=O)(=O)[O-].[Na+].[Na+].[Na+].[Na+].[Na+].[Na+].[Na+].[Na+].[Na+].[Na+].[Na+] (stereo not given),3,–,8,0.1,0.2,>5000,>2500,–,–,–,–
CCCCCC(=O)OC/C(=C\C(=O)[O-])OC1OC(COS(=O)(=O)[O-])C(OC2OC(C(=O)[O-])C(OC3OC(COS(=O)(=O)[O-])C(OC4OC(C(=O)[O-])C(OC5OC(CS(=O)(=O)[O-])C(O)C(OC(=O)CCCCC)C5NS(=O)(=O)[O-])C(OC(=O)CCCCC)C4OS(=O)(=O)[O-])C(OC(=O)CCCCC)C3NS(=O)(=O)[O-])C(OC(=O)CCCCC)C2OS(=O)(=O)[O-])C(OC(=O)CCCCC)C1NS(=O)(=O)[O-].[Na+].[Na+].[Na+].[Na+].[Na+].[Na+].[Na+].[Na+].[Na+].[Na+].[Na+] (stereo in doubt; 2e),–,–,7,–,–,>1613,>294,2.9,0.31,1.71,–
